Data published in ChEMBL document CHEMBL2413053, “3'-Oxo-, amino-, thio- and sulfone-acetic acid modified thymidines: effect of increased acidity on ribonuclease A inhibition” (Bioorg Med Chem, 2013).
Active and inactive are the calls of the source. The rule behind the calls is not given here.

Tests used:
[1] = biological target: T1, Ribonuclease pancreatic (Bos taurus) (UniProt P61823); experiment: Inhibition of bovine pancreatic RNase A assessed as degradation of tRNA at 0.35 mM incubated for 2 hrs prior to tRNA addition measured after 30 mins by precipitation assay
T1 sequence (whole entry): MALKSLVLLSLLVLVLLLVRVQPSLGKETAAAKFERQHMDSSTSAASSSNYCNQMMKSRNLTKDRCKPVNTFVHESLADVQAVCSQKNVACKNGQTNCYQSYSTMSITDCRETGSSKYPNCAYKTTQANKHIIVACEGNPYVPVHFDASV
How it was run: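 RNase A (1.31 μM) preincubated with compound (0.35 mM) 2 h at 37 °C; aliquot then mixed with tRNA (5 mg/mL) in Tris–HCl pH 7.5 with 5 mM EDTA and 0.5 mg/mL HSA, 30 min at 25 °C. Quenched with ice-cold 1.14 M perchloric acid/6 mM uranyl acetate, 30 min on ice, centrifuged; diluted supernatant A260 compared with control.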

[2] = biological target: T1, Ribonuclease pancreatic (Bos taurus); experiment: Inhibition of bovine pancreatic RNase A assessed as degradation of tRNA at 0.07 to 0.20 mM incubated for 3 hrs prior to tRNA addition measured after 30 mins by agarose gel electrophoresis
How it was run: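 RNase A (1.51 μM stock) preincubated 3 h with compound at 0.07, 0.14 and 0.20 mM in 100 μL. Aliquot then mixed 1:1 with tRNA (5.0 mg/mL, freshly dissolved in RNase-free water) and held 30 min. Sample buffer with glycerol and bromophenol blue was added. Run on 1.1% agarose gel in 0.04 M TAE, pH 8.0. Residual tRNA seen by ethidium bromide staining under UV.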

Ribonuclease pancreatic = biological target: T2, Ribonuclease pancreatic (Bos taurus, UniProt P61823); experiment: Reversible competitive inhibition of bovine pancreatic RNase A using 2',3'-cCMP as substrate by Lineweaver-Burk plot analysis
T2 sequence (P61823 whole entry): T1 sequence (whole entry)
How it was run: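 Spectrophotometric RNase A assay in 0.1 M Mes–NaOH, pH 6.0, with 0.1 M NaCl, using 2',3'-cCMP as substrate at varied concentrations. Two fixed inhibitor concentrations were run plus a no-inhibitor set. Ki was derived from initial velocities by Lineweaver–Burk analysis.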

[3] = biological target: T1, Ribonuclease pancreatic (Bos taurus); settings: 0.05 to 0.24 mM
[4] = biological target: T1, Ribonuclease pancreatic (Bos taurus); experiment: Inhibition of bovine pancreatic RNase A assessed as degradation of tRNA at 0.06 to 0.24 mM incubated for 3 hrs prior to tRNA addition measured after 30 mins by agarose gel electrophoresis
How it was run: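 RNase A (1.26 μM stock) preincubated 3 h with compound at 0.06, 0.12, 0.18 and 0.24 mM in 100 μL. Aliquot then mixed with tRNA (5.0 mg/mL, freshly dissolved in RNase-free water) for 30 min. Run on 1.1% agarose gel in 0.04 M TAE, pH 8.0. Residual tRNA visualized by ethidium bromide staining under UV.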

[5] = biological target: T1, Ribonuclease pancreatic (Bos taurus); settings: 0.05 to 0.20 mM

| inhibition [1] | inhibition [2] | Ki (Ribonuclease pancreatic) | inhibition [3] | inhibition [4] | inhibition [5] | Structure (SMILES) |
| --- | --- | --- | --- | --- | --- | --- |
| 18% | Active | 140 µM | – | – | – | COC(=O)CS(=O)(=O)[C@H]1C[C@H](n2cc(C)c(=O)[nH]c2=O)O[C@@H]1CO |
| 7% | Active | 504 µM | – | – | – | CCOC(=O)CN[C@H]1C[C@H](n2cc(C)c(=O)[nH]c2=O)O[C@@H]1CO |
| 19% | Active | 186 µM | – | – | – | Cc1cn([C@H]2C[C@H](NCC(=O)O)[C@@H](CO)O2)c(=O)[nH]c1=O |
| 33% | – | 39 µM | Active | – | – | Cc1cn([C@H]2C[C@@H](S(=O)(=O)CC(=O)O)[C@@H](CS(=O)(=O)CC(=O)O)O2)c(=O)[nH]c1=O |
| 18% | – | 93 µM | – | Active | – | Cc1cn([C@H]2C[C@H](SCC(=O)O)[C@@H](CSCC(=O)O)O2)c(=O)[nH]c1=O |
| 12% | Active | 242 µM | – | – | – | COC(=O)CS(=O)(=O)C[C@H]1O[C@@H](n2cc(C)c(=O)[nH]c2=O)C[C@H]1S(=O)(=O)CC(=O)OC |
| 16% | – | 108 µM | – | – | – | Cc1cn([C@H]2C[C@@H](SCC(=O)O)[C@@H](CSCC(=O)O)O2)c(=O)[nH]c1=O |
| 17% | Active | 169 µM | – | – | – | Cc1cn([C@H]2C[C@H](SCC(=O)O)[C@@H](CO)O2)c(=O)[nH]c1=O |
| 25% | – | 88 µM | – | Active | – | Cc1cn([C@H]2C[C@H](S(=O)(=O)CC(=O)O)[C@@H](CO)O2)c(=O)[nH]c1=O |
| 14% | Active | 202 µM | – | – | – | COC(=O)CS(=O)(=O)C[C@H]1O[C@@H](n2cc(C)c(=O)[nH]c2=O)C[C@@H]1O |
| 22% | – | 95 µM | – | Active | – | Cc1cn([C@H]2C[C@H](O)[C@@H](CS(=O)(=O)CC(=O)O)O2)c(=O)[nH]c1=O |
| 5% | Active | – | – | – | – | COC(=O)CSC[C@H]1O[C@@H](n2cc(C)c(=O)[nH]c2=O)C[C@H]1SCC(=O)OC |
| 15% | Active | 267 µM | – | – | – | COC(=O)CS(=O)(=O)C[C@H]1O[C@@H](n2cc(C)c(=O)[nH]c2=O)C[C@@H]1S(=O)(=O)CC(=O)OC |
| 3% | Active | 757 µM | – | – | – | COC(=O)CS[C@H]1C[C@H](n2cc(C)c(=O)[nH]c2=O)O[C@@H]1CO |
| 13% | Active | 267 µM | – | – | – | Cc1cn([C@H]2C[C@H](OCC(=O)O)[C@@H](CO)O2)c(=O)[nH]c1=O |
| 35% | – | 25 µM | – | – | Active | Cc1cn([C@H]2C[C@H](S(=O)(=O)CC(=O)O)[C@@H](CS(=O)(=O)CC(=O)O)O2)c(=O)[nH]c1=O |
